Data: ChEMBL document CHEMBL4028907, “Semisynthesis and Biological Evaluation of Xanthone Amphiphilics as Selective, Highly Potent Antifungal Agents to Combat Fungal Resistance” (J Med Chem, 2017)
In brackets after ≈: the same amount, converted by molar mass.

Experiments:
[1] = system: Candida albicans; assay: Antifungal activity against Candida albicans ATCC 10231 after 24 hrs by two fold serial dilution method; assay type: functional; details: ATCC 10231, 24 h
Outline: (§1)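 Candida grown on Sabouraud dextrose agar at 35 °C for 24 h, adjusted to ~5×10^3 CFU/mL. Two-fold dilutions from 100 to 0.78 μg/mL in Sabouraud dextrose broth, incubated at 35 °C for 24 h. MIC is the lowest concentration inhibiting growth by eye and by OD600. CLSI-based with minor modifications.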

[2] = Selectivity index, ratio of HC50 for New Zealand white rabbit RBC to MIC for Candida albicans ATCC 10231
[3] = system: Candida albicans; assay: Antifungal activity against drug resistant Candida albicans DF2672R after 24 hrs by two fold serial dilution method; assay type: functional; outline: as §1
[4] = Dissociation constant, pKa of compound; assay type: physicochemical
[5] = system: Candida albicans; assay: Antifungal activity against Candida albicans ATCC24433 after 24 hrs by two fold serial dilution method; assay type: functional; details: ATCC24433, 24 h; outline: as §1
[6] = system: Candida albicans; assay: Antifungal activity against Candida albicans DF1976R after 24 hrs by two fold serial dilution method; assay type: functional; outline: as §1
[7] = system: Candida albicans; assay: Antifungal activity against Candida albicans ATCC90028 after 24 hrs by two fold serial dilution method; assay type: functional; details: ATCC90028, 24 h; outline: as §1
[8] = system: Candida albicans; assay: Antifungal activity against Candida albicans ATCC11651 after 24 hrs by two fold serial dilution method; assay type: functional; details: ATCC11651, 24 h; outline: as §1
[9] = system: Aspergillus flavus; assay: Antifungal activity against Aspergillus flavus TCC MYA3631 after 48 hrs by two fold serial dilution method; assay type: functional; details: TCC MYA3631, 48 h
Outline: (§2)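 Moulds grown on potato dextrose agar, 30 °C, 4 days; inoculum adjusted to about 5×10^3 CFU/mL. Two-fold serial dilutions in RPMI-1640 broth, 100 to 0.78 μg/mL final, mixed with equal volume of cell suspension; incubated 30 °C, 48 h. MIC = lowest concentration inhibiting growth, judged visually and by OD530.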

[10] = system: Aspergillus fumigatus; assay: Antifungal activity against Aspergillus fumigatus TCC 90906 after 48 hrs by two fold serial dilution method; assay type: functional; details: TCC 90906, 48 h; outline: as §2
[11] = system: Fusarium solani; assay: Antifungal activity against Fusarium solani MYA3636 after 48 hrs by two fold serial dilution method; assay type: functional; details: MYA3636, 48 h; outline: as §2
[12] = system: Fusarium oxysporum; assay: Antifungal activity against Fusarium oxysporum MYA3461 after 48 hrs by two fold serial dilution method; assay type: functional; details: MYA3461, 48 h; outline: as §2
[13] = system: Aspergillus flavus; assay: Antifungal activity against Aspergillus flavus TCC 204304 after 48 hrs by two fold serial dilution method; assay type: functional; details: TCC 204304, 48 h; outline: as §2
[14] = system: Fusarium solani; assay: Antifungal activity against Fusarium solani 52628 after 48 hrs by two fold serial dilution method; assay type: functional; details: Fusarium solani, 52628, 48 h; outline: as §2
[15] = system: Aspergillus fumigatus; assay: Antifungal activity against Aspergillus fumigatus TCC MYA3626 after 48 hrs by two fold serial dilution method; assay type: functional; details: TCC MYA3626, 48 h; outline: as §2
[16] = system: Fusarium oxysporum; assay: Antifungal activity against Fusarium oxysporum 64530 after 48 hrs by two fold serial dilution method; assay type: functional; details: Fusarium oxysporum, 64530, 48 h; outline: as §2
[17] = system: Fusarium solani; assay: Antifungal activity against Fusarium solani 46492 after 48 hrs by two fold serial dilution method; assay type: functional; details: Fusarium solani, 46492, 48 h; outline: as §2
[18] = system: Aspergillus brasiliensis; assay: Antifungal activity against Aspergillus brasiliensis TCC16404 after 48 hrs by two fold serial dilution method; assay type: functional; details: TCC16404, 48 h; outline: as §2
[19] = system: Fusarium solani; assay: Antifungal activity against Fusarium solani 62877 after 48 hrs by two fold serial dilution method; assay type: functional; details: Fusarium solani, 62877, 48 h; outline: as §2
[20] = system: Staphylococcus aureus; assay: Antibacterial activity against methicillin resistant Staphylococcus aureus DM9808R by two fold serial dilution method; assay type: functional
Outline: (§3)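 Broth microdilution per CLSI guidelines with minor modifications, run in Mueller−Hinton broth; MIC is the lowest concentration giving no visible growth.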

[21] = system: Staphylococcus aureus; assay: Antibacterial activity against methicillin resistant Staphylococcus aureus DM21455 by two fold serial dilution method; assay type: functional; outline: as §3
[22] = system: Klebsiella pneumoniae; assay: Antibacterial activity against Klebsiella pneumoniae DM4299 by two fold serial dilution method; assay type: functional
Outline: (§4)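 Broth microdilution (CLSI, minor modifications) in Sabouraud dextrose, Mueller−Hinton or RPMI 1640 broth; two-fold serial dilutions of compound from stock to final 100 to 0.78 μg/mL. MIC taken as lowest concentration giving no visible growth.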

[23] = system: Pseudomonas aeruginosa; assay: Antibacterial activity against Pseudomonas aeruginosa DM23155 by two fold serial dilution method; assay type: functional; outline: as §4
[24] = system: Staphylococcus aureus; assay: Antibacterial activity against Staphylococcus aureus DM4001R by two fold serial dilution method; assay type: functional; outline: as §4
[25] = system: Bacillus cereus; assay: Antibacterial activity against Bacillus cereus ATCC11778 by two fold serial dilution method; assay type: functional; outline: as §4

Structure (SMILES)	MIC [1]	Selectivity Index [2]	MIC [3]	further results
COc1c(OCC(O)CN2CCCC2)cc2oc3cc(OCC(O)CN4CCCC4)c(CC=C(C)C)c(O)c3c(=O)c2c1CC=C(C)C (centres undefined)	6.25 µg/mL (≈ 9.4 µM)	4.2	6.25 µg/mL (≈ 9.4 µM)	pKa [4]: 11.3
COc1c(OCC(O)CN)cc2oc3cc(OCC(O)CN)c(CC=C(C)C)c(O)c3c(=O)c2c1CC=C(C)C (centres undefined)	6.25 µg/mL (≈ 11.2 µM)	7.9	6.25 µg/mL (≈ 11.2 µM)	pKa [4]: 10.5
CCCCN(C)CC(O)COc1cc2oc3cc(OCC(O)CN(C)CCCC)c(OC)c(CC=C(C)C)c3c(=O)c2c(O)c1CC=C(C)C (centres undefined)	3.13 µg/mL (≈ 4.49 µM)	15.5	3.13 µg/mL (≈ 4.49 µM)	MIC [5]: 6.25 µg/mL (≈ 8.97 µM); MIC [6]: 3.13 µg/mL (≈ 4.49 µM); MIC [7]: 3.13 µg/mL (≈ 4.49 µM); MIC [8]: 6.25 µg/mL (≈ 8.97 µM)
CC[C@H](C)C[C@H](C)CCCCCCCCC(=O)N[C@H]1C[C@@H](O)[C@@H](NCCN)NC(=O)[C@@H]2[C@@H](O)CCN2C(=O)[C@H]([C@H](O)CCN)NC(=O)[C@H]([C@H](O)[C@@H](O)c2ccc(O)cc2)NC(=O)[C@@H]2C[C@@H](O)CN2C(=O)[C@H]([C@@H](C)O)NC1=O [CASPOFUNGIN]	0.1 µg/mL (≈ 0.0915 µM)		0.2 µg/mL (≈ 0.183 µM)	MIC [5]: 0.2 µg/mL (≈ 0.183 µM); MIC [9]: > 50 µg/mL; MIC [10]: > 50 µg/mL; MIC [11]: > 50 µg/mL; MIC [12]: > 50 µg/mL; MIC [13]: > 50 µg/mL; MIC [6]: 0.2 µg/mL (≈ 0.183 µM); MIC [14]: > 50 µg/mL; MIC [15]: > 50 µg/mL; MIC [7]: 0.1 µg/mL (≈ 0.0915 µM); MIC [16]: > 50 µg/mL; MIC [8]: 0.2 µg/mL (≈ 0.183 µM); MIC [17]: > 50 µg/mL; MIC [18]: > 50 µg/mL; MIC [19]: > 50 µg/mL
CC[N+](C)(CC)CC(O)COc1cc2oc3cc(OCC(O)C[N+](C)(CC)CC)c(OC)c(CC=C(C)C)c3c(=O)c2c(O)c1CC=C(C)C.[I-].[I-] (centres undefined)	12.5 µg/mL	2.9 to 5.7	6.25 µg/mL	
COC(=O)[C@H](CCCNC(=N)N)NC(=O)COc1cc2oc3cc(OCC(=O)N[C@@H](CCCNC(=N)N)C(=O)OC)c(OC)c(CC=C(C)C)c3c(=O)c2c(O)c1CC=C(C)C	6.25 µg/mL (≈ 7.21 µM)	37.1	6.25 µg/mL (≈ 7.21 µM)	
COc1c(OCC(O)CNCc2ccc(F)cc2)cc2oc3cc(OCC(O)CNCc4ccc(F)cc4)c(CC=C(C)C)c(O)c3c(=O)c2c1CC=C(C)C (centres undefined)	6.25 µg/mL (≈ 8.09 µM)	> 64	6.25 µg/mL (≈ 8.09 µM)	
COc1c(OCC(O)CNC2CCCCCCC2)cc2oc3cc(OCC(O)CNC4CCCCCCC4)c(CC=C(C)C)c(O)c3c(=O)c2c1CC=C(C)C (centres undefined)	6.25 µg/mL (≈ 8.04 µM)	29.7	6.25 µg/mL (≈ 8.04 µM)	
CCCCCCN(CCCCCC)CC(O)COc1cc2oc3cc(OCC(O)CN(CCCCCC)CCCCCC)c(OC)c(CC=C(C)C)c3c(=O)c2c(O)c1CC=C(C)C (centres undefined)	12.5 µg/mL (≈ 14 µM)	> 32	12.5 µg/mL (≈ 14 µM)	
COc1c(OCC(O)CN2CCNCC2)cc2oc3cc(OCC(O)CN4CCNCC4)c(CC=C(C)C)c(O)c3c(=O)c2c1CC=C(C)C (centres undefined)	12.5 µg/mL (≈ 18 µM)	2.6	12.5 µg/mL (≈ 18 µM)	pKa [4]: 9.55
CCCN(CCC)CC(O)COc1cc2oc3cc(OCC(O)CN(CCC)CCC)c(OC)c(CC=C(C)C)c3c(=O)c2c(O)c1CC=C(C)C (centres undefined)	3.13 µg/mL (≈ 4.32 µM)	> 128	3.13 µg/mL (≈ 4.32 µM)	MIC [5]: 6.25 µg/mL (≈ 8.62 µM); MIC [20]: 6.25 to 12.5 µg/mL (≈ 8.62 to 17.2 µM); MIC [21]: 6.25 to 12.5 µg/mL (≈ 8.62 to 17.2 µM); MIC [22]: > 50 µg/mL; MIC [23]: > 50 µg/mL; MIC [6]: 6.25 µg/mL (≈ 8.62 µM); MIC [7]: 6.25 µg/mL (≈ 8.62 µM); MIC [8]: 6.25 µg/mL (≈ 8.62 µM); MIC [24]: 6.25 to 12.5 µg/mL (≈ 8.62 to 17.2 µM); MIC [25]: 6.25 to 12.5 µg/mL (≈ 8.62 to 17.2 µM)
CCN(CC)CC(O)COc1cc2oc3cc(OCC(O)CN(CC)CC)c(OC)c(CC=C(C)C)c3c(=O)c2c(O)c1CC=C(C)C (centres undefined)	6.25 µg/mL (≈ 9.34 µM)	5.6	6.25 µg/mL (≈ 9.34 µM)	MIC [20]: 1.56 to 3.13 µg/mL (≈ 2.33 to 4.68 µM); MIC [21]: 1.56 to 3.13 µg/mL (≈ 2.33 to 4.68 µM); MIC [22]: 25 to 50 µg/mL (≈ 37.4 to 74.8 µM); MIC [23]: 25 to 50 µg/mL (≈ 37.4 to 74.8 µM); MIC [24]: 1.56 to 3.13 µg/mL (≈ 2.33 to 4.68 µM); MIC [25]: 1.56 to 3.13 µg/mL (≈ 2.33 to 4.68 µM)
COc1c(OCC(O)CN(C)Cc2ccccc2)cc2oc3cc(OCC(O)CN(C)Cc4ccccc4)c(CC=C(C)C)c(O)c3c(=O)c2c1CC=C(C)C (centres undefined)	12.5 µg/mL (≈ 16.3 µM)	> 32	6.25 µg/mL (≈ 8.17 µM)	
COc1c(OCC(O)C[N+](C)(C)C)cc2oc3cc(OCC(O)C[N+](C)(C)C)c(CC=C(C)C)c(O)c3c(=O)c2c1CC=C(C)C.[I-].[I-] (centres undefined)	12.5 µg/mL	2.9	12.5 µg/mL	
COc1c(OCC(O)CN2CCCCC2)cc2oc3cc(OCC(O)CN4CCCCC4)c(CC=C(C)C)c(O)c3c(=O)c2c1CC=C(C)C (centres undefined)	6.25 µg/mL (≈ 9.02 µM)	5.1	6.25 µg/mL (≈ 9.02 µM)	pKa [4]: 11.2
COc1c(OCC(O)CN2CCOCC2)cc2oc3cc(OCC(O)CN4CCOCC4)c(CC=C(C)C)c(O)c3c(=O)c2c1CC=C(C)C (centres undefined)	6.25 µg/mL (≈ 8.97 µM)	> 64	6.25 µg/mL (≈ 8.97 µM)	
COc1c(OCC(=O)N[C@@H](CCCNC(=N)N)C(=O)OC(C)(C)C)cc2oc3cc(OCC(=O)N[C@@H](CCCNC(=N)N)C(=O)OC(C)(C)C)c(CC=C(C)C)c(O)c3c(=O)c2c1CC=C(C)C	12.5 µg/mL (≈ 13.1 µM)	6.3 to 12.6	6.25 µg/mL (≈ 6.57 µM)	
